Bioassay records deposited in PubChem by Broad Institute.
Most compounds without a hit are left out; they make up all but 1.5% or so of the library.
CaV13 FRET inh – Disruptors of the CACNA1D IQ motif to Ca2+-dependent inactivation inhibitor domain association, primary screening, Förster resonance energy transfer in intact living …; AID 743397; 340,000 tested, 0.098% active; inhibition, % at 12.3 µM; HEK cells, CFP/YFP FRET ICDI-IQ, plate reader, 10 min; percent FRET-ratio fall versus neutral wells;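 active means mean replicate inhibition of at least 30% and at least 1% of replicates passing that level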;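 further: 0% = median of the neutral control wells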
Keap1 Nrf2 FP – disrupts human Keap1 binding to Nrf2 peptide; Keap1 Kelch-Nrf2 peptide fluorescence polarization, 1536-well; inhibition, % at 9.4 µM; 340,000 tested, 0.15% active; AID 504523; in the data active means inhibition above about 12%;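 further: human Keap1 Kelch domain with fluorescein labeled Nrf2 9mer peptide probe; 0% = neutral control wells and 100% = peptide positive control; higher means more block of Keap1 binding to Nrf2 peptide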
Target sequence (Q14145 whole entry, looked up, the tested form may be a part): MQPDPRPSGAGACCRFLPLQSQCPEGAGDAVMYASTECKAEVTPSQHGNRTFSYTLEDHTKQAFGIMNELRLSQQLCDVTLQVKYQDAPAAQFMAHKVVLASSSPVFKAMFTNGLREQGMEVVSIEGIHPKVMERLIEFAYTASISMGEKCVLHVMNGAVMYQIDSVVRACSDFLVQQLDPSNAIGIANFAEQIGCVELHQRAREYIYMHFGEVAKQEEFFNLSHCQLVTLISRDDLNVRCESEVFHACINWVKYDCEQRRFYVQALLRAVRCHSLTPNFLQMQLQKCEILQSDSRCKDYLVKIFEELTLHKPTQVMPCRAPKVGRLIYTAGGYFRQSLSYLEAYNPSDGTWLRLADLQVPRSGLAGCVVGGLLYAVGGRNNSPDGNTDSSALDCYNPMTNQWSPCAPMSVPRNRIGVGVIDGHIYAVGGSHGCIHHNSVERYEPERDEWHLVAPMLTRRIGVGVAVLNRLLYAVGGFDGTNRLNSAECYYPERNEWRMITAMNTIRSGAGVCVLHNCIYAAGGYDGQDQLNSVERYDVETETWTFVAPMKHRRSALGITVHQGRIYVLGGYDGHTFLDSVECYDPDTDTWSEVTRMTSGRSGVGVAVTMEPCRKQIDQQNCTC
CAL PDZ FP-1 – human CAL PDZ-peptide interaction inhibition; purified CAL PDZ, TMR-peptide fluorescence polarization, 1 h; inhibition, % at 20 µM; 330,000 tested, 0.02% active; AID 504414;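 active means highest replicate inhibition of at least 40%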;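 further: plate controls were DMSO neutral control wells for no effect and unlabeled competitor peptide control wells for full effect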
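Read-out basis: mP drop reported as inhibition | Assay system: Tagged CAL PDZ protein CerCALP, purified | Benchmarks: Unlabelled peptide for full inhibition, DMSO wells as neutral | Schedule: 1 h incubation at room temperature before polarization reading | Buffer or medium: Sodium phosphate/NaCl buffer pH 7.4 with TCEP, IgG, Thesit | Doses: Single point, 20 µM | Measured by: Fluorescence polarization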
LANA-H2B inh – blocks KSHV LANA binding to histone H2A/H2B | cell-free LANA-H2A/H2B peptide, fluorescence polarization | inhibition, % (test concentration not listed) | 320,000 tested, 0.6% active; in the data active means inhibition mostly above about 10%, no sharp cut-off; inactive means mostly below about 6.7%
CAL PDZ FP-2 – inhibitors of human CAL PDZ peptide binding; Q9HD26; purified CAL PDZ, TMR-peptide fluorescence polarization, 1 h; inhibition, % at 24.9 µM; 300,000 tested, 0.92% active;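 active means mean inhibition of at least 30% with at least half of replicates also reaching 30%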;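 further: 0% = DMSO neutral control and 100% = excess unlabeled competitor peptide PRC23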
LANA DNA inh – blocks KSHV LANA C-terminal domain binding to DNA | MBP-C-LANA/FAM-LBS DNA binding, fluorescence polarization | inhibition, % at 9 µM | 340,000 tested, 0.078% active | AID 504423;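 active means highest replicate inhibition at or above 60% at 9 µM, even if other replicates fall short; inactive means all replicates below 60% inhibition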;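 further: 0% = neutral control wells and 100% = 4 µM acridine orange control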
Starred values were filed as active, the others as inactive; · = no result shown; + = active, no number.

SMILES	CaV13 FRET inh	Keap1 Nrf2 FP	CAL PDZ FP-1	LANA-H2B inh	CAL PDZ FP-2	LANA DNA inh
Cc1ccccc1NC(=O)C(=O)NNC(=O)COc1ccc2ccccc2c1	-7	1	-1	18	39*	1
CCOC(=O)C1(CCOc2ccccc2)CCN(Cc2ccc(O)cc2)CC1	-3	-2	-1	3	-4	7
O=C1CC(=O)C(n2cncn2)C(c2cccc(Cl)c2)C1 (centres undefined)	-5	2	-1	16*	·	3
COC(=O)c1cc(NC(=O)CC2C(=O)NCCN2C(=O)c2ccccc2)cc(C(=O)OC)c1 (centres undefined)	·	-2	0	-3	-2	-1
CCC(=O)NCCNc1nc2cc(C)c(C)cc2cc1C#N	-5	-1	-1	1	1	1
COc1ccc(CNc2nc3ccccc3n2C)c(OC)c1	4	1	0	9	-3	0
COc1ccccc1NC(=O)c1ccccc1S(=O)(=O)c1ccc([N+](=O)[O-])cc1	·	1	0	-4	72*	2
Cc1cccnc1NC(=O)CNC(=O)C1CCCCC1	-2	-3	-1	-12	36*	2
N#Cc1cccc(C=C(C(=O)c2ccccc2)c2ccccc2)c1	-11	·	·	·	·	·
COc1ccc(Br)cc1CN(C)C(=O)c1ccncc1	-6	3	0	-1	+	1
COC(=O)c1cc(NC(=O)c2ccc([N+](=O)[O-])cc2)c(=O)oc1C	-4	0	1	13*	-4	0
COc1cc(OC)cc(-c2cc3ccccc3c(=O)o2)c1	-4	-1	-2	70*	-5	0
O=C(c1ccc(NS(=O)(=O)c2cccc(F)c2)cc1)N1CCCCC1	-10	4	-2	-2	36*	2
O=C(/C=C/Nc1ccccc1)c1ccccc1	·	1	0	-1	-7	-4
O=C(Nc1ccc(Cl)cc1)NC1CCCCC1Cc1ccco1 (centres undefined)	·	3	-3	-5	-4	1
O=C(CCCn1c(=O)c2sccc2n(Cc2cc(=O)n3ccccc3n2)c1=O)NCc1ccco1	+	-4	1	1	·	-2
CCc1noc(C)c1C(=O)N(CCOC)c1c(N)n(CC(C)C)c(=O)[nH]c1=O	·	1	0	-1	38*	1
Cc1nnc(SCc2ccccc2C#N)n1-c1ccccc1	·	-4	·	0	-5	-1
CS/C(Nc1cc(Cl)ccc1Cl)=C(/C#N)C(=O)c1ccco1	-14	-3	-2	-3	·	1
O=C(CCc1ccccc1F)N1CCN(c2ccc(C(F)(F)F)cn2)CC1	-4	0	-1	4	45*	-2
CCC(=NNS(=O)(=O)c1ccc(C)cc1)c1ccccc1	-9	·	·	·	·	·
O=C(NNS(=O)(=O)c1ccc(F)cc1)C1CC(c2cccnc2)=NO1 (centres undefined)	-8	-6	0	0	74*	0
CCOC(=O)C1=CCN(S(=O)(=O)c2cccc(Cl)c2)C1c1cccc(Cl)c1 (centres undefined)	-3	·	·	·	·	·
COc1ccc2c(=O)c(-c3cnn(-c4ccccc4)c3)c(C)oc2c1	-7	-1	-2	22*	-13	-2
Cc1cccc(C(=O)NNC(=O)c2n[nH]c(=O)c3ccccc23)c1C	-2	-3	-2	·	1	1
SMILES	CaV13 FRET inh	Keap1 Nrf2 FP	CAL PDZ FP-1	LANA-H2B inh	CAL PDZ FP-2	LANA DNA inh
Cc1noc(C)c1NC(=O)Nc1ccc2c(c1)C(=O)N([C@H](C)CO)C[C@H](C)[C@H](CN(C)C)O2	-6	3	2	46*	0	4
Cc1cc(C)nc(N(C#N)Cc2cccc([N+](=O)[O-])c2)n1	-6	1	-1	3	46*	0
Cc1ccc2nsnc2c1NC(=O)COc1ccccc1	-7	2	-1	1	9	0
CCC(C)[C@H]1CNC(=S)N1CCC12CC3CC(CC(C3)C1)C2 (some centres undefined)	-3	-1	-1	16*	-1	0
S=C(NCc1ccccc1)NNc1ccccc1	8	-1	-1	1	58*	0
Cc1nnc(SCC(=O)NC(C)(C)C)n1NCc1ccc(N(C)C)cc1	-5	-3	-4	7	74*	-3
COc1ccc(OC)c(NC(=O)COC(=O)c2ccc(OC)c(S(=O)(=O)N3CCOCC3)c2)c1	-4	-7	0	-40	2	1
COc1ccc(C(=O)c2ccccc2)c(O)c1	-8	-3	0	0	·	-2
C=CC[C@H]1Cc2c(cccc2[N+](=O)[O-])[C@H](CC=C)N1	-11	-11	-1	3	39*	-2
CCOc1ccc(C2OC34CCCCC3C(C#N)(C#N)C2(C#N)C(=N)O4)cc1OC (centres undefined)	·	19*	0	-5	0	42
COC(=O)c1cc2c(c3c4cc(F)ccc4n(S(=O)(=O)c4ccc(C)cc4)c13)C(=O)N(Cc1ccccc1)C2	-9	·	·	·	·	·
CCOC(=O)C1=C(C(=O)OCC)C2N(Cc3ccc(C(F)(F)F)cc3)c3ccccc3[C@@]23C[C@@H](C(=O)OC)N(S(=O)(=O)c2ccc(OC)cc2)C3=N1 (some centres undefined)	-4	·	·	·	·	·
C=CCNc1c2c(nc3nnnn13)CCCC2	3	-4	0	·	0	2
COC(=O)C1=CN(c2cccc(OCc3ccccc3)c2)C(N)=C(C#N)C1c1cccc(F)c1 (centres undefined)	-10	·	·	·	·	·
CCN(CC)CCn1c2c(c(SCC(=O)NCc3ccccc3)nc1=O)CCC2	-5	-3	0	0	39*	-2
Cc1ccc(S(=O)(=O)N2CCN(C(=O)CC(C)n3cncn3)CC2)cc1C (centres undefined)	-5	-1	-4	25*	-2	-2
Nn1c(SCC(=O)Nc2ccc(S(N)(=O)=O)cc2)nnc1-c1ccco1	-2	2	-1	-1	37*	0
COC(=O)[C@H]1[C@@H](O)[C@@]2(O)c3c(OC)cc(OC)cc3O[C@@]2(c2ccc(OC)cc2)[C@@H]1c1ccc(F)cc1	-5	·	·	·	·	·
COc1ccccc1-c1cnc(C(O)c2ccc(SC)cc2)[nH]1 (centres undefined)	-9	·	·	·	·	·
Oc1ccc(Cl)cc1N=Nc1ccccc1	-2	-4	0	-3	2	-1
